Data on 23 compounds can be found in ChEMBL document CHEMBL1926666, “Synthesis of novel 3-cyclohexylpropanoic acid-derived nitrogen heterocyclic compounds and their evaluation for tuberculostatic activity” (Bioorg Med Chem, 2012).

≈ marks a conversion by molar mass, not a printed value. Calls of active or inactive are those of the source.

In one series the test system is Skin fibroblast. Description: Stimulation of type 1 collagen output in human skin fibroblasts after at 10 to 100 ug/ml after 72 hrs by ELISA. It counts as functional. The essentials: (§1)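 Neonatal human dermal fibroblasts in high-glucose DMEM with 5% calf serum, 3 × 10³ cells/well, 72 h compound exposure. Conditioned media assayed for type I collagen by sandwich ELISA (affinity-purified antibodies, streptavidin/avidin-HRP, ABTS, 405 nm), quantified against a purified human collagen I standard curve. Expressed as % of untreated control. MAP and bFGF (15 ng/mL) served as positive controls.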
For orientation: ELISA stands for enzyme-linked immunosorbent assay.

Another series relates to Brevibacterium linens. Description: Antibacterial activity against Brevibacterium linens ATCC 9174 after 24 hrs by M7-A7 CLSI method. It counts as functional. The conditions noted are these: ATCC 9174, 24 h. The gist of the method: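 Compounds dissolved in 100% DMSO at 5 mg/mL, then 1 mg/mL in 10% DMSO; serial dilutions in broth from 100 µg/mL final. B. linens: nutrient broth 24 h at 30 °C, inoculum 1 McFarland, 24 h with compounds. P. acnes: thioglycolate broth 72 h at 33 °C, inoculum 0.5 McFarland, 72 h anaerobic with compounds. MIC = lowest concentration with no visible growth, confirmed by A655.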

For series [1], the system named is Mycobacterium tuberculosis. Description: Antituberculosis activity against Mycobacterium tuberculosis H37Rv by twofold serial dilution method. Type of series: functional. The essentials: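 Classical two-fold test-tube serial dilution in Youmans' modified Proskauer–Beck liquid medium with 10% bovine serum. Inocula from 14-day cultures. Compounds in ethylene glycol, 10 mg/mL stock, geometric dilutions in medium; 3.1, 6.2, 12.5, 25, 50 and 100 µg/mL evaluated. Incubation at 37 °C. MIC = lowest concentration inhibiting growth relative to a compound-free tube. INH, PZA and RMP served as reference drugs.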

The nature of series [2]: Growth inhibition of human skin fibroblasts at 100 ug/ml after 72 hrs by MTT assay. The arrangement: species or system Skin fibroblast. The conditions noted are these: read-out: GI. The essentials: (§2)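 Neonatal human dermal fibroblasts in high-glucose DMEM with 5% cosmic calf serum, seeded 3 × 10³ cells/well and exposed to compounds for 72 h. MTT then added for 2.5 h; formazan solubilised in isopropanol and read at 550 nm; signal proportional to cell number.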

Series [3] is described as follows: Growth inhibition of human skin fibroblasts at 10 ug/ml after 72 hrs by MTT assay. The arrangement: species or system Skin fibroblast. The conditions noted are these: read-out: GI. The gist of the method: as §2
On the technique in general: Tetrazolium assays rely on reduction of a dye to a coloured formazan, in cell work by metabolically active cells.

Series [4] can be described thus: Stimulation of type 1 collagen output in human skin fibroblasts after at 100 ug/ml after 72 hrs by ELISA relative to control. It counts as functional, Skin fibroblast. The essentials: as §1

As a reminder, the MIC is the smallest concentration in the dilution series that meets the test's criterion for growth inhibition. Higher therefore signals a need for much substance. With `C=CCn1c(CCC2CCCCC2)n[nH]c1=S`, the outcome with Skin fibroblast was inactive. Also, the results for the minimal inhibitory concentration (MIC) (against Brevibacterium linens; in series [1]) were over 100 µg/mL and 50 µg/mL (≈ 199 µM), respectively.

Consider `Cl.Cl.c1cc2nc(CCC3CCCCC3)[nH]c2cn1`, for which, in series [2], the inhibition at 72 h, 100 ug/ml was found to be 0%. The inhibition at 72 h, 10 ug/ml in series [3] was determined as 0%. For the same compound, the result in the series with Skin fibroblast was inactive. In addition, the values for the MIC (against Brevibacterium linens; in series [1]) were over 100 µg/mL and 25 µg/mL, respectively.

Take `c1ccc2nc3cc4[nH]c(CCC5CCCCC5)nc4cc3nc2c1`: in series [2], the inhibition at 72 h, 100 ug/ml is 11%. Besides, the inhibition at 72 h, 10 ug/ml in series [3] turned out to be 0%. In the series on Skin fibroblast, the outcome was inactive. The MIC in the series on Brevibacterium linens is over 100 µg/mL; in series [1], 3.1 µg/mL (≈ 9.38 µM).

For the compound `C=CCNC(=S)NNC(=O)CCC1CCCCC1`, the outcome in the series with Skin fibroblast was inactive. The MIC against Brevibacterium linens is over 100 µg/mL; in series [1], 50 µg/mL (≈ 186 µM).

`O=[N+]([O-])c1cc(Cl)cc2[nH]c(CCC3CCCCC3)nc12` came in with an Activity in series [4] of 166%. Also, the inhibition at 72 h, 100 ug/ml in series [2] was 18%. In addition, in series [3], the inhibition at 72 h, 10 ug/ml came out at 0%. Moreover, the MIC is over 100 µg/mL in the series on Brevibacterium linens and 12.5 µg/mL (≈ 40.6 µM) in series [1].

For the compound `O=C(CCC1CCCCC1)NN=C1SCCS1`, the result in the series with Skin fibroblast was inactive. In addition, the values for the MIC (in the series on Brevibacterium linens; in series [1]) were over 100 µg/mL and 50 µg/mL (≈ 184 µM), respectively.

`NNC(=O)c1ccncc1` [ISONIAZID] had a minimal inhibitory concentration (MIC) in series [1] of 0.5 µg/mL (≈ 3.65 µM).

Regarding `S=c1[nH]nc(CCC2CCCCC2)n1C1CCCCC1`, in the series on Skin fibroblast, the outcome was inactive. The MIC in the series with Brevibacterium linens was over 100 µg/mL; in series [1], 50 µg/mL (≈ 170 µM).

As for `O=C(CCC1CCCCC1)NNC(=S)Nc1ccc(Cl)cc1`, the result with Skin fibroblast was inactive. For the same compound, the minimum inhibitory concentration (MIC) against Brevibacterium linens was over 100 µg/mL; in series [1] it was 50 µg/mL (≈ 147 µM).

Turning to `c1cnc2[nH]c(CCC3CCCCC3)nc2c1`, the inhibition at 72 h, 100 ug/ml in series [2] is 41%. In addition, the inhibition at 72 h, 10 ug/ml in series [3] came to 0%. Further, in the series on Skin fibroblast, the result was inactive. Moreover, the MIC against Brevibacterium linens was over 100 µg/mL; in series [1], 25 µg/mL (≈ 109 µM).

Consider `S=c1[nH]nc(CCC2CCCCC2)[nH]1`, for which the outcome with Skin fibroblast was inactive. The MIC against Brevibacterium linens is over 100 µg/mL; in series [1] it was 50 µg/mL (≈ 237 µM).

Consider `CO[C@H]1/C=C/O[C@@]2(C)Oc3c(C)c(O)c4c(O)c(c(/C=N/N5CCN(C)CC5)c(O)c4c3C2=O)NC(=O)/C(C)=C\C=C\[C@H](C)[C@H](O)[C@@H](C)[C@@H](O)[C@@H](C)[C@H](OC(C)=O)[C@@H]1C` [RIFAMPIN], for which the minimal inhibitory concentration (MIC) in series [1] is 1.2 µg/mL (≈ 1.46 µM).

On to `CSC(=NNC(=O)CCC1CCCCC1)SC`, for which the outcome in the series on Skin fibroblast was inactive. In addition, the results for the MIC (against Brevibacterium linens; in series [1]) were over 100 µg/mL and 50 µg/mL (≈ 182 µM), respectively.

Consider `O=C(CCC1CCCCC1)NNC(=S)NC1CCCCC1`, for which the result in the series with Skin fibroblast was inactive. In addition, the results for the MIC (against Brevibacterium linens; in series [1]) were over 100 µg/mL and 50 µg/mL (≈ 161 µM), respectively.

Consider `CSC(=S)NNC(=O)CCC1CCCCC1`, for which the outcome with Skin fibroblast was inactive. Also, the minimal inhibitory concentration (MIC) in the series with Brevibacterium linens is over 100 µg/mL; in series [1], 50 µg/mL (≈ 192 µM).

Consider `Cn1c(CCC2CCCCC2)n[nH]c1=S`, for which the result with Skin fibroblast was inactive. For the same compound, the MIC was over 100 µg/mL in the series with Brevibacterium linens and 50 µg/mL (≈ 222 µM) in series [1].

In series [1], `NC(=O)c1cnccn1` [PYRAZINAMIDE] yielded an MIC of 25 µg/mL (≈ 203 µM).

On to `c1ccc2c(c1)ccc1nc(CCC3CCCCC3)[nH]c12`, for which the inhibition at 72 h, 100 ug/ml in series [2] was determined as 74%. Moreover, the inhibition at 72 h, 10 ug/ml in series [3] was 16%. Besides, the outcome in the series on Skin fibroblast was inactive. The MIC in the series on Brevibacterium linens is over 100 µg/mL; in series [1], 1.5 µg/mL (≈ 5.39 µM).

`S=c1[nH]nc(CCC2CCCCC2)n1-c1ccc(Cl)cc1`: in the series with Skin fibroblast, the outcome was inactive. Besides, the MIC with Brevibacterium linens was over 100 µg/mL; in series [1] it was 50 µg/mL (≈ 155 µM).

Turning to `CC1(C)CNc2nnc(CCC3CCCCC3)n2C1`, the result in the series with Skin fibroblast was inactive. For the same compound, the figures for the MIC (with Brevibacterium linens; in series [1]) were over 100 µg/mL and 50 µg/mL (≈ 191 µM), respectively.

For `Brc1cnc2[nH]c(CCC3CCCCC3)nc2c1`, the inhibition at 72 h, 100 ug/ml in series [2] turned out to be 100%. The inhibition at 72 h, 10 ug/ml in series [3] is 17%. Further, the outcome in the series on Skin fibroblast was inactive. The MIC in the series with Brevibacterium linens is over 100 µg/mL; in series [1], 6.5 µg/mL (≈ 21.1 µM).

Take `CNC(=S)NNC(=O)CCC1CCCCC1`: in the series with Skin fibroblast, the outcome was inactive. Further, the minimum inhibitory concentration (MIC) against Brevibacterium linens is over 100 µg/mL; in series [1], 50 µg/mL (≈ 205 µM).

With `S=c1[nH]nc(CCC2CCCCC2)o1`, in the series on Skin fibroblast, the result was inactive. In addition, the values for the MIC (in the series with Brevibacterium linens; in series [1]) were over 100 µg/mL and 25 µg/mL (≈ 118 µM), respectively.
